Assay [1] deals with T1, Phosphodiesterase 3 (Homo sapiens, UniProt Q14432+Q13370). Put plainly: Inhibition of phosphodiesterase 3 at 1 uM cAMP. In kind it is protein assay. In short, it runs like this:
(§1)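 Enzyme activity was measured at 1 μM substrate, and the drug concentration giving 50% inhibition was taken as the IC50. IC50 was calculated by linear regression (r = 0.95) as the mean of three determinations, with experimental error about 15%. Values above 200 μM were reported as ns.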

For assay [2], the target named is T2, Phosphodiesterase 4 (Homo sapiens, UniProt P27815+Q08499+Q07343+Q08493). As to the kind of experiment: Inhibition of phosphodiesterase 4 at 1 uM cAMP. In kind it is protein assay. In outline:
as §1

The target of assay [3] is Phosphodiesterase 1 (Homo sapiens, UniProt P54750+Q01064+Q14123). As to the kind of experiment: Inhibition of phosphodiesterase 1. The assay is classed as protein assay. In short, it runs like this: as §1
The target in assay [4] is T3, cGMP-specific 3',5'-cyclic phosphodiesterase (Homo sapiens, UniProt O76074). As to the kind of experiment: Inhibition of phosphodiesterase 5. In outline: as §1
The target of assay [5] is Adenosine A2 receptor (Homo sapiens, UniProt P29275+P29274). As to the kind of experiment: Displacement of [3H]NECA from Adenosine A2 receptor. The assay is classed as protein assay.
Assay [6] has as its target GABA-A receptor; anion channel. As to the kind of experiment: Displacement of [3H]diazepam from rat brain GABA-A benzodiazepine receptor.
In assay [7] the target is T3, cGMP-specific 3',5'-cyclic phosphodiesterase. Put plainly: Inhibition of Phosphodiesterase 5.
The target in assay [8] is T1, Phosphodiesterase 3. Put plainly: Inhibitory concentration against Phosphodiesterase 3 was tested by linear regression. In kind it is protein assay. In outline: as §1
For assay [9], the target named is T4, Adenosine receptor A1 (Homo sapiens, UniProt P30542).
T4 sequence (P30542 whole entry): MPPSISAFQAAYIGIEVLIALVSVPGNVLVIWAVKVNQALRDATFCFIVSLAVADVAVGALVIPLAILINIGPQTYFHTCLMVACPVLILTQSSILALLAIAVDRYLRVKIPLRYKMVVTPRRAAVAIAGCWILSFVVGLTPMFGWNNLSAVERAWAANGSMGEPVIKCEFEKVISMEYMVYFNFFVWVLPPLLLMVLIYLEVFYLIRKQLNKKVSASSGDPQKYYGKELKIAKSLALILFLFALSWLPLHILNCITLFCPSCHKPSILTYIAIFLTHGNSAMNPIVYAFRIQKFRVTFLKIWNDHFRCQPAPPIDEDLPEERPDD
Put plainly: Displacement of [3H]CHA from Adenosine A1 receptor.

Assay [10] addresses T2, Phosphodiesterase 4. As to the kind of experiment: Inhibition of Phosphodiesterase 4. The assay is classed as protein assay.

14 compounds from ChEMBL document CHEMBL1130051, “9-Benzyladenines: potent and selective cAMP phosphodiesterase inhibitors” (J Med Chem, 1997) can be followed below.

Structures are written as SMILES.

On to `CNc1ncnc2c1nc(C)n2Cc1ccccc1F.CS(=O)(=O)O`, for which the figures for the concentration for half-maximal inhibition (IC50) in assay [1] and in assay [2] were greater than 200 µM and 54 µM, respectively.
On to `Nc1nc(C(F)(F)F)nc2c1ncn2Cc1ccccc1`, for which the concentration for half-maximal inhibition (IC50) turned out to be 101 µM in assay [1] and 1.8 µM in assay [2].
In the case of `CNc1nc(C(F)(F)F)nc2c1ncn2Cc1ccccc1F`, the half-maximal inhibitory concentration (IC50) in assay [1] amounted to 380 µM; in assay [3], 40 µM; in assay [4], 5 µM; in assay [2] it was 0.04 µM.
`CN(C)c1nc(C(F)(F)F)nc2c1ncn2Cc1ccccc1`: the 50% inhibitory concentration (IC50) in assay [1] is 61 µM; in assay [2], 11 µM.
As to `CNc1nc(C(F)(F)F)nc2c1ncn2C`, the IC50 in assay [1] was found to be 331 µM; in assay [2], 11 µM.
With `CNc1ncnc2c1ncn2Cc1ccccc1F.CS(=O)(=O)O`, the IC50 in [5] was greater than 100 µM; in assay [6], 13 µM; in assay [8], 121 µM; in [9], greater than 100 µM; in assay [2], 3 µM. The inhibition constant (Ki) in assay [7] amounted to 6.5 µM; in [10], 2 µM.
Take `CNc1ncnc2c1ncn2Cc1ccccc1.CS(=O)(=O)O`: the IC50 in [1] worked out at 339 µM; in [2] it was 4.6 µM.
With `CNc1nc(C)nc2c1ncn2Cc1ccccc1F.CS(=O)(=O)O`, the IC50 in [1] turned out to be 250 µM; in assay [2] it was 0.2 µM.
With `CNc1nc(C(F)(F)F)nc2c1ncn2CCc1ccccc1`, the IC50 in assay [1] is greater than 200 µM; in assay [2] it was 0.75 µM.
In the case of `CNc1nc(-c2ccccc2)nc2c1ncn2Cc1ccccc1F.CS(=O)(=O)O`, the figures for the IC50 in assay [1] and in [2] were greater than 200 µM and 0.5 µM, respectively.
The like results for `CCCCNc1ncnc2c1ncn2Cc1ccccc1F.Cl` were, in that order, greater than 200 µM and 53 µM.
With `Cl.Fc1ccccc1Cn1cnc2c(N3CCCCC3)ncnc21`, the IC50 is greater than 200 µM in assay [1] and 121 µM in assay [2].
For `Nc1ncnc2c1ncn2Cc1ccccc1` [9-BENZYL-9H-ADENINE], in that order: greater than 200 µM and 160 µM.
For `CCCCCC[C@@H]([C@@H](C)O)n1cnc2c(N)ncnc21` [EHNA], the Ki in [7] and in [10] was greater than 200 µM each time.
